Assay results published in ChEMBL document CHEMBL1938383, “Novel 5- and 6-subtituted benzothiazoles with improved physicochemical properties: potent S1P₁ agonists with in vivo lymphocyte-depleting activity” (Bioorg Med Chem Lett, 2012).

Legend:
[1] = target: T1, Sphingosine 1-phosphate receptor 1 (Homo sapiens, UniProt P21453); assay: Agonist activity at human S1P1 receptor expressed in U20S cells coexpressing eGFP assessed as receptor internalization after 1 hr by microscopy analysis; type: functional, cell-based, U2OS
Procedure, shortened: (§1)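 hS1P1–eGFP U2OS cells held in serum-free medium 2 h, then exposed to compound 1 h at 37 °C. Cells fixed in 4% formaldehyde, nuclei stained with Hoechst, imaged by automated microscopy. Potency and efficacy from GFP-containing endosomes per cell plotted against concentration. Efficacy expressed relative to 0.200 µM S1P.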

[2] = target: T1, Sphingosine 1-phosphate receptor 1; assay: Agonist activity at human S1P1 receptor expressed in U20S cells coexpressing eGFP assessed as receptor internalization after 1 hr by microscopy analysis relative to S1P1; type: functional, cell-based; settings: U2OS; procedure, shortened: as §1
[3] = target: T2, Sphingosine 1-phosphate receptor 3 (Homo sapiens, UniProt Q99500); assay: Agonist activity at human S1P3 receptor expressed in CHO cells coexpressing Gq/i5 protein by calcium flux assay; type: functional, cell-based
Procedure, shortened: (§2)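 Ca²⁺ flux read-out in CHO cells stably co-expressing human S1P3 and chimeric Gq/i5 G-protein.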

[4] = test system: Rattus norvegicus; assay: Immunosuppressive activity in Lewis rat assessed as reduction of circulating lymphocytes at 10 mg/kg, po after 4 hrs; type: functional; design: scale not given: the % may be the effect or the level left
Procedure, shortened: (§3)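 Female Lewis rats (250 g, 6–8 wk), acclimatized ≥1 week, N = 5/group. Given vehicle (20% captisol in water) or 10 mg/kg compound in 20% captisol/water by oral gavage (10 mL/kg). Killed by CO₂ 4 h post-dose, blood taken by cardiac puncture. Total blood lymphocytes counted and total plasma concentration measured. Significance vs vehicle by ANOVA/Dunnett's test.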

[5] = Plasma concentration in Lewis rat at 10 mg/kg, po after 4 hrs; type: ADME, organism-based; design: dose 10 mg/kg, route oral; procedure, shortened: as §3
[6] = Ratio of plasma concentration in Lewis rat at 10 mg/kg, po after 4 hrs to EC50 for human S1P1 receptor expressed in U20S cells; type: ADME, organism-based; design: dose 10 mg/kg, route oral; settings: in vivo
[7] = target: T2, Sphingosine 1-phosphate receptor 3; assay: Agonist activity at human S1P3 receptor expressed in CHO cells coexpressing Gq/i5 protein by calcium flux assay relative to control; type: functional, cell-based; procedure, shortened: as §2
[8] = species on record: Homo sapiens; assay: Selectivity ratio of EC50 for human S1P3 receptor to EC50 for human S1P1 receptor
[9] = test system: Rattus norvegicus; assay: Immunosuppressive activity in Lewis rat assessed as reduction of circulating lymphocytes at 1 mg/kg, po after 24 hrs; type: functional; design: scale not given: the % may be the effect or the level left

T1 sequence (P21453 whole entry): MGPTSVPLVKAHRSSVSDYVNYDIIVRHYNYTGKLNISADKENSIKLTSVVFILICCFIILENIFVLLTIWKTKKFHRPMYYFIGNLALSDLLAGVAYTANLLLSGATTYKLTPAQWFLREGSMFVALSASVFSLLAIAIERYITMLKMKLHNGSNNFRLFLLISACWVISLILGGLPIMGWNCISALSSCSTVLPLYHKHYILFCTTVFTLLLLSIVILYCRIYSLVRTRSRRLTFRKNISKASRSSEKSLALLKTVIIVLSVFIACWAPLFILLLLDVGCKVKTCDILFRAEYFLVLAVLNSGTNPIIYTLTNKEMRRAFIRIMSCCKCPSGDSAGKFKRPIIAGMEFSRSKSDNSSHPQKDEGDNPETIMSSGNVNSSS
T2 sequence (Q99500 whole entry): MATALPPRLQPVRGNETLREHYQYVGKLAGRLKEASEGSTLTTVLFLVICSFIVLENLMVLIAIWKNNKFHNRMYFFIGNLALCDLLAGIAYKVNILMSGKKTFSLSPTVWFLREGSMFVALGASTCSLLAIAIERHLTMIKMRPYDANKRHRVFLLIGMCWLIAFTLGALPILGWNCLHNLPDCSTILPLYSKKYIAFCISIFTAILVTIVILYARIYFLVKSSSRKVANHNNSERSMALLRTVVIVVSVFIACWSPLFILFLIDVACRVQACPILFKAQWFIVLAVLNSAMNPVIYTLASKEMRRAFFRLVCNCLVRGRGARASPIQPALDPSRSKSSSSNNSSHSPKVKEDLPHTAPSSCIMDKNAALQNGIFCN

| SMILES | EC50 [1] | Efficacy [2] | EC50 [3] | Efficacy [7] | other results |
| --- | --- | --- | --- | --- | --- |
| O=C(O)C1CN(Cc2ccc(-c3nc4ccc(C(=O)N5CCCCCC5)cc4s3)c(F)c2)C1 | 2720 nM | 108% | > 25000 nM | – | – |
| O=C(O)C1CN(Cc2ccc(-c3nc4ccc(C(=O)N5CCCCC5)cc4s3)c(F)c2)C1 | 1170 nM | 95% | > 25000 nM | – | – |
| O=C(c1ccc2nc(-c3ccc(CN4CC(C(=O)O)C4)cc3F)sc2c1)c1ccccn1 | 1300 nM | 50% | > 25000 nM | – | – |
| CCC1SCCN1C(=O)c1ccc2nc(-c3ccc(CN4CC(C(=O)O)C4)cc3F)sc2c1 (single isomer, unassigned; (+)) [listing 1 of 2 here] | 17 nM | – | 390 nM | – | Activity [4]: 55%; concentration ([5]; in vivo, 4 h): 190 nM; Ratio [6]: 10 |
| CCC(c1ccc2nc(-c3ccc(CN4CC(C(=O)O)C4)cc3F)sc2c1)c1ccccn1 (single isomer, unassigned) [listing 1 of 2 here] | – | 95% | – | 82% | – |
| O=C(O)C1CN(Cc2ccc(-c3nc4cc(Cc5ccccn5)ccc4s3)c(F)c2)C1 | 680 nM | 94% | > 25000 nM | – | Ratio EC50 [8]: > 37 |
| CC(c1ccc2sc(-c3ccc(CN4CC(C(=O)O)C4)cc3F)nc2c1)c1ccccn1 (racemic) | 2370 nM | 62% | > 25000 nM | – | – |
| CCC(c1ccc2nc(-c3ccc(CN4CC(C(=O)O)C4)cc3F)sc2c1)c1ccccn1 (single isomer, unassigned; (+)) [listing 1 of 2 here] | – | 93% | – | 30% | – |
| O=C(O)C1CN(Cc2ccc(-c3nc4ccc(Cc5ccccn5)cc4s3)c(F)c2)C1 | 1960 nM | 71% | > 25000 nM | – | – |
| CCC1SCCN1C(=O)c1ccc2nc(-c3ccc(CN4CC(C(=O)O)C4)cc3F)sc2c1 (stereo in doubt; (-)-11f) [listing 1 of 2 here] | 150 nM | – | 6240 nM | – | Activity [4]: 24%; concentration at 4 h ([5]; Lewis, plasma): 130 nM |
| CC1SCCN1C(=O)c1ccc2nc(-c3ccc(CN4CC(C(=O)O)C4)cc3F)sc2c1 (racemic) | 42 nM | 90% | 2040 nM | 71% | – |
| CC1(C)SCCN1C(=O)c1ccc2nc(-c3ccc(CN4CC(C(=O)O)C4)cc3F)sc2c1 | 430 nM | 80% | 2680 nM | 72% | – |
| O=C(O)C1CN(Cc2ccc(-c3nc4ccc(C(=O)N5CCSC5)cc4s3)c(F)c2)C1 | 2710 nM | 110% | 7420 nM | 21% | – |
| O=C(O)C1CN(Cc2ccc(-c3nc4cc(Cc5ccccc5)ccc4s3)c(F)c2)C1 | 41 nM | – | 1210 nM | – | Activity [9]: 58% |
| CCC1SCCN1C(=O)c1ccc2nc(-c3ccc(CN4CC(C(=O)O)C4)cc3F)sc2c1 (stereo in doubt; (-)-11f) [listing 2 of 2 here] | – | 106% | – | 36% | – |
| CCC(c1ccc2nc(-c3ccc(CN4CC(C(=O)O)C4)cc3F)sc2c1)c1ccccn1 (single isomer, unassigned; (+)) [listing 2 of 2 here] | 520 nM | – | 9750 nM | – | – |
| CCC1SCCN1C(=O)c1ccc2nc(-c3ccc(CN4CC(C(=O)O)C4)cc3F)sc2c1 (single isomer, unassigned; (+)) [listing 2 of 2 here] | – | 107% | – | 82% | Ratio EC50 [8]: 23 |
| O=C(O)C1CN(Cc2ccc(-c3nc4ccc(C5(c6ccccc6)CC5)nc4s3)c(F)c2)C1 | 2 nM | – | 888 nM | – | – |
| O=C(O)C1CN(Cc2ccc(-c3nc4ccc(C(=O)N5CCCC5)cc4s3)c(F)c2)C1 | > 20000 nM | – | > 25000 nM | – | – |
| CC(c1ccc2nc(-c3ccc(CN4CC(C(=O)O)C4)cc3F)sc2c1)c1ccccn1 (racemic) | 570 nM | 79% | > 25000 nM | – | – |
| CC(C)C1SCCN1C(=O)c1ccc2nc(-c3ccc(CN4CC(C(=O)O)C4)cc3F)sc2c1 (racemic) | 49 nM | 96% | 900 nM | 87% | – |
| CCC(c1ccc2nc(-c3ccc(CN4CC(C(=O)O)C4)cc3F)sc2c1)c1ccccn1 (single isomer, unassigned) [listing 2 of 2 here] | 100 nM | – | 2060 nM | – | – |
| O=C(O)C1CN(Cc2ccc(-c3nc4ccc(C5(c6ccccn6)CC5)cc4s3)c(F)c2)C1 | 240 nM | 90% | > 25000 nM | – | Ratio EC50 [8]: > 105 |
